Source: ChEMBL document CHEMBL1135246, “Structure-activity study of L-cysteine-based N-type calcium channel blockers: optimization of N- and C-terminal substituents” (Bioorg Med Chem Lett, 2002)

What was measured:
[1] = molecular target: Voltage-dependent N-type calcium channel subunit alpha-1B (Homo sapiens, UniProt Q00975); test: In vitro inhibition of N-type calcium channels in IMR-32 cells.; assay type: cell-based
Outline: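 N-type channel block was assessed in IMR-32 cells. Cells in suspension were loaded with fura-2/AM for 30 min at 37 °C, and calcium influx ([Ca²⁺]i) was measured. IC50 values are means of multiple determinations, each performed in duplicate.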

[2] = system: L-type calcium channel (Mus musculus); test: In vitro inhibition of L-type calcium channels in AtT-20 cells.; settings: att20
[3] = In vitro inhibition of L-type calcium channels in AtT-20 cells.; assay type: functional, cell-based, Mus musculus; settings: att20
Outline: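 Mouse pituitary tumour AtT-20/D16v-F2 cells, grown in DMEM with 10% FBS and penicillin–streptomycin, served as the L-type channel source. Cells in suspension were loaded with fura-2/AM for 30 min at 37 °C, and calcium influx ([Ca²⁺]i) was read fluorometrically. IC50 values are means of multiple determinations, each run in duplicate.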

Sequence of Voltage-dependent N-type calcium channel subunit alpha-1B (Q00975 whole entry): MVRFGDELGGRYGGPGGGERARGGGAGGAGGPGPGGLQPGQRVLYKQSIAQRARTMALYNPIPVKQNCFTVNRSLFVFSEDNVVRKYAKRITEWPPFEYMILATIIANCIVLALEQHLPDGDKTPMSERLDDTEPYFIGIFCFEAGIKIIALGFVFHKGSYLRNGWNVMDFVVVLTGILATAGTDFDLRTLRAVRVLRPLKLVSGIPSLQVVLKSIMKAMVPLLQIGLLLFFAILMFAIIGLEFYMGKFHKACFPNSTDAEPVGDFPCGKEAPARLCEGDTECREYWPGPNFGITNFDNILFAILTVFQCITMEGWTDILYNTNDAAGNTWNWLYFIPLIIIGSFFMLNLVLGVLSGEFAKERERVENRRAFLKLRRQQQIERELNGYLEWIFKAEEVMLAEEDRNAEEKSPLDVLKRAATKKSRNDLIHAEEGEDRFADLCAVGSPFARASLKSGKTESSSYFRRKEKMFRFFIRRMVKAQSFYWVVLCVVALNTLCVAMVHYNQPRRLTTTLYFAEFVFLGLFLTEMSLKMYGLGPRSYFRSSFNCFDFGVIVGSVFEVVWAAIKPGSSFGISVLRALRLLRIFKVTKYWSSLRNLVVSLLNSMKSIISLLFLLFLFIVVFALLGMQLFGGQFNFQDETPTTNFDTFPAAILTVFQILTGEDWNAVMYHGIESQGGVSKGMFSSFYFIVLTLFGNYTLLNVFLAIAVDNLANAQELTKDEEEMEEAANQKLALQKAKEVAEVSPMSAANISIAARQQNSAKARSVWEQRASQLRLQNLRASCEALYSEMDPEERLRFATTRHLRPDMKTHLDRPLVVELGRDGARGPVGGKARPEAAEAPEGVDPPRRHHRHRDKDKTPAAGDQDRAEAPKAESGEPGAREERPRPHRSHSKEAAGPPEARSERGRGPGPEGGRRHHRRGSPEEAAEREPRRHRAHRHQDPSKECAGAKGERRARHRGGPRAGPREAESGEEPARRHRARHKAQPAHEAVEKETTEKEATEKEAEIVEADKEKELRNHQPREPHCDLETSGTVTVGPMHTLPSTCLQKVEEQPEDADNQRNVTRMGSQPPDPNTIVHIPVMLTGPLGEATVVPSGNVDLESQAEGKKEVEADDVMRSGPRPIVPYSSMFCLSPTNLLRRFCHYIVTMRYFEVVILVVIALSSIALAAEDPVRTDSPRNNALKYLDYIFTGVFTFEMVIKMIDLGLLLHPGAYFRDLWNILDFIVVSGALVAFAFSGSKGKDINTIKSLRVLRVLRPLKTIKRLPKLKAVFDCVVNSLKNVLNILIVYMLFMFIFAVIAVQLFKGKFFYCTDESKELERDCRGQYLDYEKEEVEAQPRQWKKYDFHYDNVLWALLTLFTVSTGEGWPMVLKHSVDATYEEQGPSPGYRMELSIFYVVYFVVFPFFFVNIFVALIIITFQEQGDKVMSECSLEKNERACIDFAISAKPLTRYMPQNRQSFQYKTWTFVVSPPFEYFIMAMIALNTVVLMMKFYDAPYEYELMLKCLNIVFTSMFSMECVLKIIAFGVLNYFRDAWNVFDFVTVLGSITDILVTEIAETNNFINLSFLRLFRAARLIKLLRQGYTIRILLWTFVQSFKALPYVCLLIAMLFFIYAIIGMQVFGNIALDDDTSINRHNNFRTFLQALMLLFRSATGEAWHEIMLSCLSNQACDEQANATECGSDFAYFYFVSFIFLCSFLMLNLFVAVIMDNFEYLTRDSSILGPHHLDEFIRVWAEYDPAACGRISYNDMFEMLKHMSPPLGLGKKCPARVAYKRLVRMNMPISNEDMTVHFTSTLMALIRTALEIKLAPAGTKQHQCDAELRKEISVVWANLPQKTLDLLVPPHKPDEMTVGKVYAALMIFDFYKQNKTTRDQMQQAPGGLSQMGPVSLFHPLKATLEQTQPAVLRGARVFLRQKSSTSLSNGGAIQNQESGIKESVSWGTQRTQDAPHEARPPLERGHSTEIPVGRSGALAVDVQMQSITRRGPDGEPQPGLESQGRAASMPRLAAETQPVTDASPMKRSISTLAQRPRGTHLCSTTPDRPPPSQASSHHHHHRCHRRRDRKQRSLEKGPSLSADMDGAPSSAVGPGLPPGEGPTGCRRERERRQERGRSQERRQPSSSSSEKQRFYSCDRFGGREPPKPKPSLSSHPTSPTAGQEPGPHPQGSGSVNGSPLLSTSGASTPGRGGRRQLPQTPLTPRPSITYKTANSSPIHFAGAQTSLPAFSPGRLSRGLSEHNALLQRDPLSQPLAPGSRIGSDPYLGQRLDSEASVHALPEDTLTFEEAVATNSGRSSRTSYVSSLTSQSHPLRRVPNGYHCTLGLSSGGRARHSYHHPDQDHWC

Structure (SMILES)	IC50 [1]	IC50 [2]	IC50 [3]
CC(C)(C)OC(=O)N1CSC[C@H]1C(=O)N[C@@H](CSCC1CCCCC1)C(=O)NCc1ccc(O)cc1	1.8 µM	2.8 µM	–
COCC(=O)N1CSC[C@H]1C(=O)N[C@@H](CSCC1CCCCC1)C(=O)NCc1ccc(Oc2ccccc2)cc1	0.12 µM	0.93 µM	–
CC(C)(C)OC(=O)N1CSC[C@H]1C(=O)N[C@@H](CSCC1CCCCC1)C(=O)NCc1ccc(Oc2ccccc2)cc1	–	1.7 µM	–
CC(C)COC(=O)N1CSC[C@H]1C(=O)N[C@@H](CSCC1CCCCC1)C(=O)NCc1ccc(Oc2ccccc2)cc1	0.36 µM	1.2 µM	–
COc1ccc(CNC(=O)[C@H](CSCC2CCCCC2)NC(=O)C2CCCCC2)cc1	1.3 µM	–	1.9 µM
COC(=O)N1CSC[C@H]1C(=O)N[C@@H](CSCC1CCCCC1)C(=O)NCc1ccc(Oc2ccccc2)cc1	0.12 µM	0.87 µM	–
COc1ccc(CNC(=O)[C@H](CSCC2CCCCC2)NC(=O)c2cscn2)cc1	1.9 µM	–	2.7 µM
O=C(NCc1ccc(Oc2ccccc2)cc1)[C@H](CSCC1CCCCC1)NC(=O)[C@@H]1CSCN1CCO	0.35 µM	1.1 µM	–

Continued by falling IC50 [1], values first:

IC50 [1]	IC50 [2]	IC50 [3]	Structure (SMILES)
5.8 µM	–	–	COc1ccc(CNC(=O)[C@@H](N)CSCC2CCCCC2)cc1
1.2 µM	–	2.7 µM	COc1ccc(CNC(=O)[C@H](CSCC2CCCCC2)NC(=O)CC(C)C)cc1
0.92 µM	–	2.3 µM	COc1ccc(CNC(=O)[C@H](CSCC2CCCCC2)NC(=O)C2CCCC2)cc1
0.72 µM	–	1.5 µM	COc1ccc(CNC(=O)[C@H](CSCC2CCCCC2)NC(=O)OCC(C)C)cc1
0.61 µM	0.95 µM	–	CN(C)c1ccc(CNC(=O)[C@H](CSCC2CCCCC2)NC(=O)[C@@H]2CSCN2C(=O)OC(C)(C)C)cc1
0.6 µM	0.5 µM	–	CC(C)(C)OC(=O)N1CSC[C@H]1C(=O)N[C@@H](CSCC1CCCCC1)C(=O)NCc1ccc([N+](=O)[O-])cc1
0.5 µM	1.5 µM	–	CC(C)(C)OC(=O)N1CSC[C@H]1C(=O)N[C@@H](CSCC1CCCCC1)C(=O)NCc1ccc(OCc2ccccc2)cc1
0.33 µM	0.44 µM	–	C=CCOC(=O)N1CSC[C@H]1C(=O)N[C@@H](CSCC1CCCCC1)C(=O)NCc1ccc(Oc2ccccc2)cc1
0.29 µM	2 µM	–	O=C(N[C@@H](CSCC1CCCCC1)C(=O)NCc1ccc(Oc2ccccc2)cc1)[C@@H]1CSCN1
0.2 µM	0.6 µM	–	COCCN1CSC[C@H]1C(=O)N[C@@H](CSCC1CCCCC1)C(=O)NCc1ccc(Oc2ccccc2)cc1
